Common to all, as to conditions: Homo sapiens
Substrate in series [1]: CCCC[C@@H](C(=O)Nc1ccc2c(C)c(CC(=O)O)c(=O)oc2c1)n1cc([C@@](C)(NC(=O)c2ccccc2)C(C)C)nn1
As to the kind of experiment: (§1) Binding affinity to cathepsin S. A digest of the protocol:
(§2)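 Cathepsin S at 0.6 nM in pH 6.1 100 mM sodium phosphate with 100 mM NaCl, 1 mM DTT, 1 mM EDTA and 0.001% Tween-20. Enzyme preincubated 5 min at 37 °C with five inhibitor concentrations (10-90% inhibition), in duplicate. Cbz-Leu-Arg-AMC added at 5 and 2.5 µM, then AMC read (ex 355/em 450 nm) over 5 min. Ki by Dixon method.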

Substrate in series [2]: CCCC[C@@H](C(=O)Nc1ccc2c(C)c(CC(=O)O)c(=O)oc2c1)n1cc([C@@](C)(NC(=O)c2ccccc2)C2CCCCC2)nn1
The series is described as §1. In outline: as §2

Substrate in series [3]: CCCC[C@@H](C(=O)Nc1ccc2c(C)c(CC(=O)O)c(=O)oc2c1)n1cc([C@@](C)(NC(=O)c2ccsc2)C(C)C)nn1
The description is as §1. In outline: as §2

Substrate in series [4]: CCCC[C@@H](C(=O)Nc1ccc2c(C)c(CC(=O)O)c(=O)oc2c1)n1cc([C@@](C)(NC(=O)c2ccsc2)C2CCC(C)CC2)nn1
The series is described as §1. A digest of the protocol: as §2

Substrate in series [5]: CCCC[C@@H](C(=O)Nc1ccc2c(C)c(CC(=O)O)c(=O)oc2c1)n1cc([C@@](C)(NC(=O)c2ccsc2)C2CCCCC2)nn1
The description is as §1. A digest of the protocol: as §2

In ChEMBL document CHEMBL1137397, “Identification of selective, nonpeptidic nitrile inhibitors of cathepsin s using the substrate activity screening method” (J Med Chem, 2006) one finds Km data, which are given here for 1 protein.

A word on the Km: it is the substrate concentration at which the rate is half of its maximum.

B1: Cathepsin S (Homo sapiens), P25774 (protein)
chain: MKRLVCVLLVCSSAVAQLHKDPTLDHHWHLWKKTYGKQYKEKNEEAVRRLIWEKNLKFVMLHNLEHSMGMHSYDLGMNHLGDMTSEEVMSLMSSLRVPSQWQRNITYKSNPNRILPDSVDWREKGCVTEVKYQGSCGACWAFSAVGALEAQLKLKTGKLVSLSAQNLVDCSTEKYGNKGCNGGFMTTAFQYIIDNKGIDSDASYPYKAMDQKCQYDSKYRAATCSKYTELPYGREDVLKEAVANKGPVSVGVDARHPSFFLYRSGVYYEPSCTQNVNHGVLVVGYGDLNGKEYWLVKNSWGHNFGEEGYIRMARNKGNHCGIASFPSYPEI
On to B1, for which the Km was 410 µM in series [1]; 57 µM in series [2]; 300 µM in series [3]; 17 µM in series [4]; 13 µM in series [5].
